The subject of data set [1] is RAW264.7. Kind of data set: Cytotoxicity against mouse RAW264.7 cells at 2.5 to 100 uM after 18 hrs by MTT assay. The settings on record: raw264.7, 18 h. Format: cell-based. In short, it runs like this: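 RAW 264.7 murine macrophages in 96-well plates co-incubated with compound or vehicle for 18 h. MTT added to […] final, then 4 h further incubation with DMSO; formazan read at 570 nm. Toxic if MTT metabolism more than 20% below control.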
A general note: Tetrazolium assays rely on reduction of a dye to a coloured formazan, in cell work by metabolically active cells.

For data set [2], the system named is RAW264.7. Kind of data set: Inhibition of LPS-induced TNFalpha production in mouse RAW264.7 cells pre-incubated for 30 mins before LPS challenge measured 6 hrs post LPS challenge by ELISA. It counts as functional, cell-based. In outline:
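RAW264.7 macrophages at 2 × 10⁵ cells/well, pretreated with test compound, dexamethasone or vehicle for 30 min, then co-incubated with LPS (100 ng/ml) for a further 6 h. Concentrations tested 2.5–100 μM.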

Data set [3] relates to RAW264.7. Kind of data set: Inhibition of LPS-induced nitric oxide production in mouse RAW264.7 cells pre-incubated for 20 mins before LPS challenge measured 18 hrs post LPS challenge by Griess method. Format: functional, cell-based. In outline: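 RAW264.7 cells at 2 × 10⁵ cells/well, pretreated with test compound, aminoguanidine or vehicle for 20 min, then LPS co-incubation for a further 18 h. Supernatant mixed with Griess reagent (1% sulfanilamide plus 0.1% naphthylethylenediamine). Concentrations tested 2.5–100 μM.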
(In general: Nitrite, measured by Griess reagent, commonly stands in for NO production.)

For data set [4], the target named is T1, Prostaglandin G/H synthase 1 (Ovis aries) (UniProt P05979).
T1 sequence (whole entry): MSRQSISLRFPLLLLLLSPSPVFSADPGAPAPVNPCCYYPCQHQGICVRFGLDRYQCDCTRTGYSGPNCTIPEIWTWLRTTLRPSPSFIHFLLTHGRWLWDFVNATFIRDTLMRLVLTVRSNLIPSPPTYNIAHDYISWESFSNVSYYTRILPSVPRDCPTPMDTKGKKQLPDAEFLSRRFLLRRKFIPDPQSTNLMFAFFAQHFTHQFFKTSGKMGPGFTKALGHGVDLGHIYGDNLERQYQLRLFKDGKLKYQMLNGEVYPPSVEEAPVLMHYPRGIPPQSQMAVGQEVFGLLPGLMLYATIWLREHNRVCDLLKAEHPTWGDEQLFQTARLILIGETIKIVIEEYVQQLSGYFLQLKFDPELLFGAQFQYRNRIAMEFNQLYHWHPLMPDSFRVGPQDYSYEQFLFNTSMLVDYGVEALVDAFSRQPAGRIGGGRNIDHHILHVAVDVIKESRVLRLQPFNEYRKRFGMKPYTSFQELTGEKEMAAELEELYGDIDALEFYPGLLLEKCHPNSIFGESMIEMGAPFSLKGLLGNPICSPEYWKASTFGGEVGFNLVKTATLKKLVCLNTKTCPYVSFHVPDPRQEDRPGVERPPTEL
The settings on record: 50 uM.

Data set [5] concerns RAW264.7. The data set is described as follows: Effect on basal COX-2 mRNA expression in mouse RAW264.7 cells at 100 uM by RT-PCR. Format: functional, cell-based.
The subject of data set [6] is RAW264.7. The data set is described as follows: Effect on basal COX-2 mRNA expression in mouse RAW264.7 cells at 20 uM by RT-PCR. It counts as functional, cell-based.
The target of data set [7] is T1, Prostaglandin G/H synthase 1 (Ovis aries). Kind of data set: Inhibition of ovine COX1 at 2.5 to 100 uM incubated for 10 mins by enzyme immunoassay. In short, it runs like this:
(§1)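 Screening kit assay. Ovine COX-1 or human recombinant COX-2 with heme in reaction buffer, incubated with compound or DMSO for 10 min. Arachidonic acid added from a 10 mM stock, reaction 2 min at 37 °C. Stopped with 1 M HCl, then saturated SnCl2 for 5 min at room temperature. Prostaglandins quantified by EIA. Background from inactivated enzyme; DMSO taken as 100% activity. Mean ± SEM, Dunnett's test.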

For data set [8], the system named is RAW264.7. Kind of data set: Inhibition of LPS-induced TNFalpha production in mouse RAW264.7 cells at 2.5 to 100 uM pre-incubated for 30 mins before LPS challenge measured 6 hrs post LPS challenge by ELISA. Format: functional, cell-based. In short, it runs like this: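 RAW264.7 cells at 2 × 10⁵ per well pretreated with compound, dexamethasone or vehicle for 30 min, then co-incubated with LPS 100 ng/ml for a further 6 h before TNF-α measurement.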

In data set [9] the test system is RAW264.7. The data set is described as follows: Inhibition of LPS-induced nitric oxide production in mouse RAW264.7 cells at 2.5 to 100 uM pre-incubated for 20 mins before LPS challenge measured 18 hrs post LPS challenge by Griess method. Format: functional, cell-based. In outline: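 RAW264.7 cells at 2 × 10⁵ per well pretreated with compound, aminoguanidine or vehicle for 20 min, then co-incubated with LPS 1 µg/ml for a further 18 h. Supernatant mixed with Griess reagent (1% sulfanilamide, 0.1% naphthylethylenediamine) for nitrite read-out.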

Data set [10] deals with RAW264.7. Kind of data set: Inhibition of LPS-induced COX-2 mRNA expression in mouse RAW264.7 cells at 100 uM pre-incubated for 3 hrs before LPS challenge measured 24 hrs post LPS challenge by RT-PCR. Format: functional. In short, it runs like this: (§2)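 RAW 264.7 cells seeded at 2 × 10⁵ per well and grown to confluence, treated with compound or vehicle for 3 h, then stimulated with LPS 1 µg/ml for 24 h. Total RNA extracted; SYBR real-time RT-PCR, 40 cycles of 95 °C 15 s / 60 °C 1 min, samples in duplicate. Quantified by 2^-ΔΔCt, normalized to β-actin, fold change relative to untreated cells. TPCK 20 µM positive control.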

In data set [11] the target is T2, Prostaglandin G/H synthase 2 (Homo sapiens) (UniProt P35354).
T2 sequence (whole entry): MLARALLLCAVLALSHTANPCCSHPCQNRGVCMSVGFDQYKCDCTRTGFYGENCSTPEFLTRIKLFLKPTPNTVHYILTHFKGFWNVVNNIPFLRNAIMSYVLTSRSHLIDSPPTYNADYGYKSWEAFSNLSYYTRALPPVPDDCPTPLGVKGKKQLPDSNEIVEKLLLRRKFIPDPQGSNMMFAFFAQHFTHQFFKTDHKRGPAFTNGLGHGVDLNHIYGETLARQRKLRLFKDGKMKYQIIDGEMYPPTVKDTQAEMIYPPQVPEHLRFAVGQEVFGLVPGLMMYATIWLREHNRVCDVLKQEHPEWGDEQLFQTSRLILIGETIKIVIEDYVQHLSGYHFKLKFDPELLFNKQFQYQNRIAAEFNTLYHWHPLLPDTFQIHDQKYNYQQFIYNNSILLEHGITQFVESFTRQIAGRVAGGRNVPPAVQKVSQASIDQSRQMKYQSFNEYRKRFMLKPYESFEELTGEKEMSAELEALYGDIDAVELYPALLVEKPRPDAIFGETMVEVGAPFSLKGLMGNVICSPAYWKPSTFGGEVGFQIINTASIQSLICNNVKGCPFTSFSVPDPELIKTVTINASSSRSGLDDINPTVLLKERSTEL
Kind of data set: (§3) Inhibition of human recombinant COX2 incubated for 10 mins by enzyme immunoassay. In outline:
as §1

For data set [12], the target named is T3, Prostaglandin G/H synthase 2 (Homo sapiens, UniProt P35354).
T3 sequence (P35354 whole entry): T2 sequence (whole entry)
Described as §3. In short, it runs like this:
as §1

Data set [13] has as its system RAW264.7. The data set is described as follows: Inhibition of LPS-induced COX-2 mRNA expression in mouse RAW264.7 cells at 20 uM pre-incubated for 3 hrs before LPS challenge measured 24 hrs post LPS challenge by RT-PCR. Format: functional. In outline:
as §2

Data set [14] concerns the target T2, Prostaglandin G/H synthase 2 (Homo sapiens). Kind of data set: Inhibition of human recombinant COX2 at 2.5 to 100 uM incubated for 10 mins by enzyme immunoassay. In short, it runs like this: as §1

The term inhibition denotes the percentage by which the read-out fell short of the control. One may read the IC50 as the concentration at which inhibition is half-maximal.

Structures are written as SMILES. Activity calls are given as the source filed them. The rule behind the calls is not given here.

For `C[C@]1(O)C[C@@H](O)[C@]2(O)C=CO[C@@H](O[C@@H]3O[C@H](CO)[C@@H](O)[C@H](O)[C@H]3O)[C@@H]21` [HARPAGIDE], the Activity result in the data set on RAW264.7 [1] is “Non-toxic”.
On to `N=C(N)NN`, for which the inhibition entry with RAW264.7 [2] and with RAW264.7 [3] was “Active” in each case.
Regarding `CC(=O)Oc1ccccc1C(=O)O`, the inhibition result in data set [4] is “Active”.
On to `C[C@]1(O)C[C@@H](O)[C@](O)(CC=O)[C@@H]1C=O`, for which the Activity entry in the data set on RAW264.7 [1] is recorded as “Non-toxic”. Also, the result in the data set on RAW264.7 [5] and with RAW264.7 [6] was inactive. Also, the inhibition entry (in data set [7]; in the data set with RAW264.7 [8]; in the data set on RAW264.7 [9]) was “inactive” throughout. This compound yielded an inhibition at 100 µM with RAW264.7 [10] of 47.6%. In [11], the inhibition result is “Dose-dependent effect”. For the same compound, the IC50 in [12] stood at 43.3 µM.
Compound `Cc1ccc(S(=O)(=O)N[C@@H](Cc2ccccc2)C(=O)CCl)cc1` [TPCK] returned an inhibition at 20 µM with RAW264.7 [13] of 59.5%.
For the compound `C[C@@H]1C[C@H]2[C@@H]3CCC4=CC(=O)C=C[C@]4(C)[C@@]3(F)[C@@H](O)C[C@]2(C)[C@@]1(O)C(=O)CO`, the inhibition result in the data set with RAW264.7 [2] and with RAW264.7 [3] was “Active” each time.
In the case of `C[C@]1(OC(=O)/C=C/c2ccccc2)C[C@@H](O)[C@]2(O)C=CO[C@@H](O[C@@H]3O[C@H](CO)[C@@H](O)[C@H](O)[C@H]3O)[C@@H]21` [HARPAGOSIDE], the Activity result in the data set with RAW264.7 [1] was “Non-toxic”. Moreover, the result in the data set on RAW264.7 [5] and in the data set on RAW264.7 [6] was inactive. The inhibition entry (in [7]; in the data set on RAW264.7 [8]; in the data set on RAW264.7 [9]; with RAW264.7 [10]; in data set [14]) was “inactive” in each case.
Regarding `C[C@]1(O)C[C@@H](O)[C@]2(O)C=CO[C@@H](O[C@H]3O[C@H](CO)[C@@H](O)[C@H](O)[C@H]3O)[C@@H]21`, the result in the data set with RAW264.7 [5] and with RAW264.7 [6] was inactive. Besides, the inhibition result (in data set [7]; in the data set with RAW264.7 [8]; in the data set on RAW264.7 [9]; with RAW264.7 [10]; in data set [14]) was “inactive” in each case.

The values above are taken from ChEMBL document CHEMBL1811919, “Effects of β-glucosidase hydrolyzed products of harpagide and harpagoside on cyclooxygenase-2 (COX-2) in vitro” (Bioorg Med Chem, 2011).
